This note sets out measurements from ChEMBL document CHEMBL1155883, “5-Alkyl-6-benzyl-2-(2-oxo-2-phenylethylsulfanyl)pyrimidin-4(3H)-ones, a series of anti-HIV-1 agents of the dihydro-alkoxy-benzyl-oxopyrimidine family with peculiar structure-activity relationship profile” (J Med Chem, 2008).

For data set [1], the system named is Human immunodeficiency virus 1. Kind of data set: Resistance index, ratio of EC50 for drug-resistant HIV1 isolate with reverse transcriptase K103N mutation to EC50 for wild type HIV1 NL4-3. Format: functional. The method in brief: (§1)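 Fold resistance is the EC50 against the K103N, Y181C or Y188L mutant strain divided by the EC50 against wt NL4-3. Each EC50 is from MT-4 cells infected in the presence of different drug concentrations, with viability read by MTT at day 5 postinfection.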

Data set [2] has as its system Human immunodeficiency virus 1. The data set can be described thus: Resistance index, ratio of EC50 for drug-resistant HIV1 isolate with reverse transcriptase Y181C mutation to EC50 for wild type HIV1 NL4-3. Type of data set: functional. The method in brief: as §1
Data set [3] concerns Human immunodeficiency virus 1. The data set can be described thus: Resistance index, ratio of ID50 for reverse transcriptase Y181I mutant to IC50 for wild-type HIV1 reverse transcriptase. The method in brief:
(§2)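 Recombinant wt and K103N, L100I or Y181I HIV-1 RT (>95% pure), 2-4 nM. RNA-dependent DNA polymerase assay on 0.5 µg poly(rA)/oligo(dT) 10:1 (0.3 µM 3'-OH ends) with 10 µM [3H]-dTTP and 8% final DMSO. Aliquots taken every 2 min. Inhibitor range 0.2-5× ID50, fitted to a noncompetitive model. Fold resistance is mutant ID50 divided by wt ID50.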

Data set [4] concerns Human immunodeficiency virus type 1 reverse transcriptase (Human immunodeficiency virus 1), Q72547 [Y181I].
Data set [5] has as its system Human immunodeficiency virus type 1 reverse transcriptase (Human immunodeficiency virus 1), Q72547 [L100I].
The subject of data set [6] is Human immunodeficiency virus 1. The data set can be described thus: Antiviral activity against HIV1 isolates with reverse transcriptase Y188L mutation in human MT4 cells assessed as inhibition of virus-induced cytopathogenicity by MTT assay. As to conditions: Human immunodeficiency virus 1, MT4. Type of data set: functional, organism-based. A digest of the protocol: (§3)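 MT-4 lymphoid cells infected with HIV-1 carrying RT K103N, Y181C or Y188L, in the presence of different drug concentrations. Viable cells counted at day 5 postinfection by MTT colorimetric assay. EC50 is the concentration that inhibits 50% of the HIV-induced cytopathic effect.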

In data set [7] the test system is Human immunodeficiency virus 1. Kind of data set: Resistance index, ratio of EC50 for drug-resistant HIV1 isolate with reverse transcriptase Y188L mutation to EC50 for wild type HIV1 NL4-3. Type of data set: functional. A digest of the protocol: as §1
The nature of data set [8]: Cytotoxicity against human MT4 cells by MTT assay. Type of data set: cell-based. The method in brief: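 Mock-infected MT-4 cells were exposed to a range of compound concentrations. Viability was read by MTT at day 5. CC50 is the concentration that kills 50% of uninfected cells. The top concentration was limited by compound precipitation in culture medium. Means ± SD from at least two or three experiments.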
For orientation: Tetrazolium dyes change colour on reduction, which living cells bring about.

A short description of data set [9]: Selectivity index, ratio of CC50 for human MT4 cells to EC50 for HIV1 NL4-3. As to conditions: read-out: Ratio CC50/EC50. Format: toxicity, cell-based. A digest of the protocol:
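Computed as CC50/EC50. CC50 comes from MTT viability of mock-infected MT-4 cells and EC50 from MTT protection of NL4-3-infected MT-4 cells, both read at day 5.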

Data set [10] has as its target Human immunodeficiency virus type 1 reverse transcriptase (Human immunodeficiency virus 1) (UniProt Q72547).
Data set [11] relates to Human immunodeficiency virus 1. The data set can be described thus: Resistance index, ratio of ID50 for reverse transcriptase L100I mutant to IC50 for wild-type HIV1 reverse transcriptase. The method in brief: as §2
Data set [12] deals with Human immunodeficiency virus 1. The data set can be described thus: Antiviral activity against HIV1 NL4-3 in human MT4 cells assessed as inhibition of virus-induced cytopathogenicity by MTT assay. Format: functional, organism-based. The settings on record: Human immunodeficiency virus 1, NL4-3, MT4. The method in brief:
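MT-4 lymphoid cells infected with wild-type HIV-1 NL4-3 in the presence of a range of compound concentrations. Viable cells were counted by MTT colorimetric read-out at day 5 post-infection. EC50 is the concentration giving 50% protection from virus-induced cytopathic effect. Means ± SD from at least two or three experiments.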
Background: Protection from cytopathic effect is a common read-out in antiviral testing.

Data set [13] relates to Human immunodeficiency virus 1. The data set can be described thus: Antiviral activity against HIV1 isolates with reverse transcriptase K103N mutation in human MT4 cells assessed as inhibition of virus-induced cytopathogenicity by MTT assay. Format: functional, organism-based. As to conditions: Human immunodeficiency virus 1, MT4. The method in brief:
as §3

For data set [14], the system named is Human immunodeficiency virus 1. Kind of data set: Antiviral activity against HIV1 isolates with reverse transcriptase Y181C mutation in human MT4 cells assessed as inhibition of virus-induced cytopathogenicity by MTT assay. The settings on record: Human immunodeficiency virus 1, MT4. Type of data set: functional, organism-based. A digest of the protocol: as §3

Data set [15] has as its system Human immunodeficiency virus 1. The data set can be described thus: Resistance index, ratio of ID50 for reverse transcriptase K103N mutant to IC50 for wild-type HIV1 sreverse transcriptase. The method in brief:
as §2

Data set [16] concerns Human immunodeficiency virus type 1 reverse transcriptase (Human immunodeficiency virus 1), Q72547 [K103N].

pEC50: −log10 of the molar value.

As to `Cc1c(Cc2c(Cl)cccc2Cl)nc(SCC(=O)c2ccccc2)[nH]c1=O`, the “Ratio EC50” value in data set [1] was 100; in data set [2], 13; in data set [7], 232. In addition, the values for the Ratio in [3], in data set [11] and in data set [15] were 6, 34 and 53, respectively. Further, the ID50 in data set [4] came out at 1.38 µM; in data set [5], 7.8 µM; in data set [10] it was 0.23 µM; in data set [16] it was 12 µM. Besides, the pEC50 (as a rule, the EC50 on a negative log10 scale, so that one unit is a factor of ten) in data set [6] was 5.05; in data set [12], 7.42; in data set [13] it was 5.42; in [14], 6.32. For the same compound, the CC50 (usually the concentration that lowers cell viability or growth by half) in data set [8] was over 60 µM. In addition, the selectivity ratio in [9] is over 1580.
For `CCc1c(Cc2c(F)cccc2F)nc(SCC(=O)c2ccccc2)[nH]c1=O`, the “Ratio EC50” value in data set [1] was determined as 108; in data set [2] it was 17. Also, the Ratio in data set [3] was 19; in data set [11], 126; in data set [15], 86. The ID50 in [4] was 0.82 µM; in data set [5] it was 5.4 µM; in data set [10], 0.043 µM; in data set [16], 3.7 µM. For the same compound, the pEC50 in data set [6] is under 4.25; in [12] it was 7.92; in data set [13], 5.89; in data set [14], 6.70. This compound displayed a CC50 in data set [8] of 56 µM. Also, the selectivity ratio in [9] amounted to 4670.
With `COc1ccc(CCSc2nc(Cc3c(Cl)cccc3Cl)c(C)c(=O)[nH]2)cc1`, the results for the “Ratio EC50” value in data set [1] and in data set [7] were 6214 and 49286, respectively. Moreover, the Ratio in data set [3] came to 58; in [15], 123. The compound further registered a CC50 in [8] of over 57 µM. Besides, in [9], the selectivity ratio was over 407000. In [12], the pEC50 is over 9.85.
Regarding `CCc1c(Cc2c(F)cccc2F)nc(SCC(=O)c2ccc(F)cc2)[nH]c1=O`, the results for the “Ratio EC50” value in [1] and in data set [2] were 270 and 38, respectively. Further, the Ratio in [3] worked out at 8; in [11], 113; in data set [15] it was 60. Further, the ID50 in [4] is 0.51 µM; in data set [5] it was 6.9 µM; in [10], 0.061 µM; in data set [16], 3.65 µM. In addition, the pEC50 in [6] is under 4.22; in data set [12], 7.72; in data set [13], 5.29; in data set [14] it was 6.14. In data set [8], the 50% cytotoxic concentration (CC50) was over 60 µM. Further, the selectivity ratio in data set [9] is over 3160.
Take `CCc1c(Cc2c(F)cccc2Cl)nc(SCC(=O)c2ccc(F)cc2)[nH]c1=O`: the figures for the “Ratio EC50” value in [1] and in data set [2] were 828 and 386, respectively. In addition, the Ratio in [3] is 12; in data set [11] it was 170; in data set [15], 50. In addition, the ID50 in data set [4] amounted to 0.38 µM; in data set [5] it was 5.6 µM; in data set [10], 0.033 µM; in data set [16], 1.64 µM. Also, the pEC50 was under 4.24 in data set [6], 8.30 in [12], 5.38 in [13] and 5.71 in [14]. In [8], this compound gave a CC50 of over 57 µM. The selectivity ratio in data set [9] is over 11400.
In the case of `CCc1c(Cc2c(Cl)cccc2Cl)nc(SCC(=O)c2ccccc2)[nH]c1=O`, the “Ratio EC50” value was determined as 171 in [1], 7 in data set [2] and 714 in data set [7]. Moreover, the Ratio in [3] was 5; in data set [11], 50; in [15], 26. Moreover, the ID50 in data set [4] amounted to 0.33 µM; in data set [5], 3.54 µM; in data set [10], 0.071 µM; in data set [16], 1.88 µM. Also, the pEC50 in data set [6] was 5.30; in [12], 8.15; in data set [13], 5.92; in [14] it was 7.34. Further, in data set [8], the CC50 was over 52 µM. Besides, the selectivity ratio in data set [9] was over 7430.
For the compound `CCc1c(Cc2c(F)cccc2Cl)nc(SCC(=O)c2ccccc2)[nH]c1=O`, the results for the “Ratio EC50” value in data set [1], in [2] and in data set [7] were 100, 32 and 782, respectively. Further, the ID50 in data set [4] is over 40 µM; in data set [5], 9.7 µM; in data set [10] it was 0.008 µM; in data set [16], over 40 µM. The pEC50 in [6] is 5.03; in [12] it was 7.92; in data set [13], 5.92; in data set [14], 6.41. Besides, the CC50 in data set [8] is over 12 µM. The selectivity ratio in data set [9] was over 1000. Besides, in [11], the Ratio came to 1210.
Take `CC(C)c1c(Cc2c(Cl)cccc2Cl)nc(SCC(=O)c2ccccc2)[nH]c1=O`: the “Ratio EC50” value was 1275 in [1], 27 in data set [2] and 1375 in [7]. Moreover, the Ratio in data set [3] amounted to 542; in [11], 326; in data set [15], 894. The ID50 in [4] came to 16.8 µM; in [5], 10.1 µM; in data set [10], 0.031 µM; in data set [16], 27.7 µM. Further, the pEC50 was 5.26 in [6], 8.40 in data set [12], 5.29 in [13] and 6.96 in [14]. In data set [8], this compound registered a CC50 of over 56 µM. Further, the selectivity ratio in data set [9] was over 14000.
On to `CC(C)c1c(Cc2c(F)cccc2Cl)nc(SCC(=O)c2ccccc2)[nH]c1=O`, for which the “Ratio EC50” value in data set [1] is 658; in data set [2], 42; in [7], 1540. For the same compound, the ID50 in data set [4] is over 40 µM; in data set [5], 1.3 µM; in [10], 0.001 µM; in [16] it was 4.5 µM. In addition, the negative-log EC50 (pEC50) is 5.11 in data set [6], 8.30 in [12], 5.48 in data set [13] and 6.68 in [14]. In addition, the CC50 in [8] was over 12 µM. For the same compound, in [9], the selectivity ratio was over 2400. The Ratio was 1300 in data set [11] and 4500 in [15].
In the case of `CCc1c(Cc2c(Cl)cccc2Cl)nc(SCC(=O)c2ccc(F)cc2)[nH]c1=O`, the results for the “Ratio EC50” value in [1], in data set [2] and in data set [7] were 671, 70 and 5186, respectively. Moreover, the Ratio was 6 in data set [3], 43 in [11] and 43 in data set [15]. The ID50 in [4] is 0.24 µM; in data set [5], 1.82 µM; in data set [10], 0.042 µM; in [16] it was 1.79 µM. For the same compound, the pEC50 is 4.44 in [6], 8.15 in data set [12], 5.33 in [13] and 6.31 in [14]. Besides, in data set [8], the half-maximal cytotoxic concentration (CC50) is over 55 µM. The selectivity ratio in data set [9] is over 7860.
`COc1ccc(C(=O)CSc2nc(Cc3c(F)cccc3F)c(C(C)C)c(=O)[nH]2)cc1`: the “Ratio EC50” value in data set [1] is given as 8750; in data set [2], 33; in [7], 7350. For the same compound, the ID50 is over 40 µM in data set [4], over 40 µM in data set [5], 0.026 µM in data set [10] and 37.3 µM in data set [16]. Also, the pEC50 in data set [6] is 4.83; in data set [12], 8.70; in [13], 4.76; in data set [14], 7.17. The same compound came in with a CC50 in data set [8] of 33 µM. In [9], the selectivity ratio worked out at 16500. Besides, in [15], the Ratio stood at 1440.
